Reference: ChEMBL document CHEMBL1138738, “Synthesis, in vitro pharmacology, structure-activity relationships, and pharmacokinetics of 3-alkoxy-2-amino-6-fluorobicyclo[3.1.0]hexane-2,6-dicarboxylic acid derivatives as potent and selective group II metabotropic glutamate receptor antagonists” (J Med Chem, 2004)
Each block holds one compound with its values, some of them ahead of it.

Legend:
[1] = biological target: T1, Metabotropic glutamate receptor 2 (Rattus norvegicus, UniProt P31421); assay: Binding affinity towards metabotropic glutamate receptor 2 of rat expressed in CHO cells was determined by using [3H]MGS-0008; assay type: cell-based
[2] = biological target: T2, Metabotropic glutamate receptor 6 (Rattus norvegicus, UniProt P35349); assay: Concentration required to inhibit metabotropic glutamate receptor 6 activity of rat expressed in CHO cells; assay type: cell-based
[3] = biological target: T3, Metabotropic glutamate receptor 5 (Rattus norvegicus, UniProt P31424); assay: Concentration required to inhibit metabotropic glutamate receptor 5 activity of rat expressed in CHO cells; assay type: cell-based
[4] = biological target: Metabotropic glutamate receptor 4 (Rattus norvegicus, UniProt P31423); assay: Concentration required to inhibit metabotropic glutamate receptor 4 activity of rat expressed in CHO cells; assay type: cell-based
[5] = biological target: T4, Metabotropic glutamate receptor 1 (Rattus norvegicus, UniProt P23385); assay: Effective concentration for agonistic activity towards metabotropic glutamate receptor 1 of rat expressed in CHO cells; assay type: functional, cell-based
[6] = biological target: T2, Metabotropic glutamate receptor 6; assay: Effective concentration for agonistic activity towards metabotropic glutamate receptor 6 of rat expressed in CHO cells; assay type: functional, cell-based
[7] = biological target: T3, Metabotropic glutamate receptor 5; assay: Effective concentration for agonistic activity towards metabotropic glutamate receptor 5 of rat expressed in CHO cells; assay type: functional, cell-based
[8] = biological target: Metabotropic glutamate receptor 7 (Rattus norvegicus, UniProt P35400); assay: Binding affinity towards metabotropic glutamate receptor 7 of rat expressed in CHO cells was determined by using [3H]LY341495
[9] = biological target: T4, Metabotropic glutamate receptor 1; assay: Concentration required to inhibit metabotropic glutamate receptor 1 activity of rat expressed in CHO cells; assay type: cell-based
[10] = biological target: Metabotropic glutamate receptor 3 (Rattus norvegicus, UniProt P31422); assay: Binding affinity towards metabotropic glutamate receptor 3 of rat expressed in CHO cells was determined by using [3H]MGS-0008; assay type: cell-based
[11] = Half-life in rat upon oral dose of 30 mg/kg; assay type: ADME, organism-based; set-up: dose 30 mg/kg, route oral; conditions: in vivo
Procedure, shortened: (§1)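 Fasted rats were dosed orally at 3, 10 or 30 mg/kg. Plasma concentration-time profiles were measured by LC/ESI-MS/MS. Cmax, Tmax, elimination half-life and AUCinf were derived per dose group and reported as mean ± deviation.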

[12] = Maximum time required to achieve peak plasma concentration upon oral dose of 10 mg/kg to rats; assay type: ADME, organism-based; set-up: dose 10 mg/kg, route oral; conditions: rat; procedure, shortened: as §1
[13] = Concentration of compound in plasma of rat after 1 hr of oral dose 10 mg/kg; assay type: ADME, organism-based; set-up: dose 10 mg/kg, route oral
Procedure, shortened: (§2)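 Rats given a single peroral dose of 10 mg/kg. Plasma and cerebrum were sampled at 1, 3, 6 and 24 h. Concentrations were measured by LC/ESI-MS/MS using an internal standard. Detection limits were 1 ng/mL in plasma and 1.5 ng/g in brain. Tmax, Cmax, terminal half-life (lambda z) and predicted AUCinf were derived from the mean time-course levels.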

[14] = Half-life in rat brain upon oral dose of 10 mg/kg; assay type: ADME, organism-based; set-up: dose 10 mg/kg, route oral; procedure, shortened: as §2
[15] = Maximum time required to achieve peak plasma concentration upon oral dose of 3 mg/kg to rats; assay type: ADME, organism-based; set-up: dose 3 mg/kg, route oral; conditions: rat; procedure, shortened: as §1
[16] = Concentration of compound in brain of rat after 6 hr of oral dose 10 mg/kg; assay type: ADME, organism-based; set-up: dose 10 mg/kg, route oral; procedure, shortened: as §2
[17] = Peak plasma concentration in rat brain upon oral dose of 10 mg/kg; assay type: ADME, organism-based; set-up: dose 10 mg/kg, route oral; procedure, shortened: as §2
[18] = Maximum time required to achieve peak plasma concentration in rat brain upon oral dose of 10 mg/kg; assay type: ADME, organism-based; set-up: dose 10 mg/kg, route oral; procedure, shortened: as §2
[19] = Peak plasma concentration in rats upon oral dose of 30 mg/kg; assay type: ADME, organism-based; set-up: dose 30 mg/kg, route oral; conditions: rat; procedure, shortened: as §1
[20] = Concentration of compound in brain of rat after 24 hr of oral dose 10 mg/kg; assay type: ADME, organism-based; set-up: dose 10 mg/kg, route oral; procedure, shortened: as §2
[21] = Concentration of compound in brain of rat after 1 hr of oral dose 10 mg/kg; assay type: ADME, organism-based; set-up: dose 10 mg/kg, route oral; procedure, shortened: as §2
[22] = Concentration of compound in plasma of rat after 6 hr of oral dose 10 mg/kg; assay type: ADME, organism-based; set-up: dose 10 mg/kg, route oral; procedure, shortened: as §2
[23] = Maximum time required to achieve peak plasma concentration upon oral dose of 30 mg/kg to rats; assay type: ADME, organism-based; set-up: dose 30 mg/kg, route oral; conditions: rat; procedure, shortened: as §1
[24] = Concentration of compound in plasma of rat after 3h of oral dose 10 mg/kg; assay type: ADME, organism-based; set-up: dose 10 mg/kg, route oral; procedure, shortened: as §2
[25] = Half-life in rat upon oral dose of 3 mg/kg; assay type: ADME, organism-based; set-up: dose 3 mg/kg, route oral; conditions: in vivo; procedure, shortened: as §1
[26] = Half-life in rat upon oral dose of 10 mg/kg; assay type: ADME, organism-based; set-up: dose 10 mg/kg, route oral; conditions: in vivo; procedure, shortened: as §1
[27] = Peak plasma concentration in rats upon oral dose of 3 mg/kg; assay type: ADME, organism-based; set-up: dose 3 mg/kg, route oral; conditions: rat; procedure, shortened: as §1
[28] = Concentration of compound in brain of rat after 3h of oral dose 10 mg/kg; assay type: ADME, organism-based; set-up: dose 10 mg/kg, route oral; procedure, shortened: as §2
[29] = Peak plasma concentration in rats upon oral dose of 10 mg/kg; assay type: ADME, organism-based; set-up: dose 10 mg/kg, route oral; conditions: rat; procedure, shortened: as §1
[30] = Half-life in rat plasma upon oral dose of 10 mg/kg; assay type: ADME, organism-based; set-up: dose 10 mg/kg, route oral; procedure, shortened: as §2
[31] = Concentration of compound in plasma of rat after 24 hr of oral dose 10 mg/kg; assay type: ADME, organism-based; set-up: dose 10 mg/kg, route oral; procedure, shortened: as §2
[32] = biological target: T1, Metabotropic glutamate receptor 2; assay: Concentration required to inhibit metabotropic glutamate receptor 2 activity of rat expressed in CHO cells; assay type: cell-based
[33] = Peak plasma concentration in rat plasma upon oral dose of 10 mg/kg; assay type: ADME, organism-based; set-up: dose 10 mg/kg, route oral; procedure, shortened: as §2
[34] = Maximum time required to achieve peak plasma concentration in rat plasma upon oral dose of 10 mg/kg; assay type: ADME, organism-based; set-up: dose 10 mg/kg, route oral; procedure, shortened: as §2
[35] = biological target: T1, Metabotropic glutamate receptor 2; assay: Effective concentration for agonistic activity towards metabotropic glutamate receptor 2 of rat expressed in CHO cells; assay type: functional, cell-based

T1 sequence (P31421 whole entry): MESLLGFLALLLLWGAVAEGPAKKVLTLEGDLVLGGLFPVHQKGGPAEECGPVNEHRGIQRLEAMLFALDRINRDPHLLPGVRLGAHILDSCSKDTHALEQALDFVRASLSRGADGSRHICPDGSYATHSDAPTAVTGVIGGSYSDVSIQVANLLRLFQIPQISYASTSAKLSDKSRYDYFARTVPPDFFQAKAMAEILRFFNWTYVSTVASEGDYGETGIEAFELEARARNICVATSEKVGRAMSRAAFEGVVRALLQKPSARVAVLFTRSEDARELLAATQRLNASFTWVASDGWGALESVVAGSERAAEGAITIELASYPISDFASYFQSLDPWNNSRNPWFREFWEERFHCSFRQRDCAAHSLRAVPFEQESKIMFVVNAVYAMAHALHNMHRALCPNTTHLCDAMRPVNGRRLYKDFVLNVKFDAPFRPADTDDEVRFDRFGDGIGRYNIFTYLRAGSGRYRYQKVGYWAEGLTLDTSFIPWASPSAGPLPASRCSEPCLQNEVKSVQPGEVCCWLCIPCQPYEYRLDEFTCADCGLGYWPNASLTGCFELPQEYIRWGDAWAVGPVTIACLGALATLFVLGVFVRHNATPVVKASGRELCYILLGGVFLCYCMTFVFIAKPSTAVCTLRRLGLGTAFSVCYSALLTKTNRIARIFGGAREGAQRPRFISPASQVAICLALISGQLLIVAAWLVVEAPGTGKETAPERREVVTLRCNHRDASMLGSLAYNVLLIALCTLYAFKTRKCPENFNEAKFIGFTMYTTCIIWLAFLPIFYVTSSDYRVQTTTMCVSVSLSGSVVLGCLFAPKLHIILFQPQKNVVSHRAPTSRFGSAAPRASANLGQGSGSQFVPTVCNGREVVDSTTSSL
Metabotropic glutamate receptor 3, sequence (P31422 whole entry): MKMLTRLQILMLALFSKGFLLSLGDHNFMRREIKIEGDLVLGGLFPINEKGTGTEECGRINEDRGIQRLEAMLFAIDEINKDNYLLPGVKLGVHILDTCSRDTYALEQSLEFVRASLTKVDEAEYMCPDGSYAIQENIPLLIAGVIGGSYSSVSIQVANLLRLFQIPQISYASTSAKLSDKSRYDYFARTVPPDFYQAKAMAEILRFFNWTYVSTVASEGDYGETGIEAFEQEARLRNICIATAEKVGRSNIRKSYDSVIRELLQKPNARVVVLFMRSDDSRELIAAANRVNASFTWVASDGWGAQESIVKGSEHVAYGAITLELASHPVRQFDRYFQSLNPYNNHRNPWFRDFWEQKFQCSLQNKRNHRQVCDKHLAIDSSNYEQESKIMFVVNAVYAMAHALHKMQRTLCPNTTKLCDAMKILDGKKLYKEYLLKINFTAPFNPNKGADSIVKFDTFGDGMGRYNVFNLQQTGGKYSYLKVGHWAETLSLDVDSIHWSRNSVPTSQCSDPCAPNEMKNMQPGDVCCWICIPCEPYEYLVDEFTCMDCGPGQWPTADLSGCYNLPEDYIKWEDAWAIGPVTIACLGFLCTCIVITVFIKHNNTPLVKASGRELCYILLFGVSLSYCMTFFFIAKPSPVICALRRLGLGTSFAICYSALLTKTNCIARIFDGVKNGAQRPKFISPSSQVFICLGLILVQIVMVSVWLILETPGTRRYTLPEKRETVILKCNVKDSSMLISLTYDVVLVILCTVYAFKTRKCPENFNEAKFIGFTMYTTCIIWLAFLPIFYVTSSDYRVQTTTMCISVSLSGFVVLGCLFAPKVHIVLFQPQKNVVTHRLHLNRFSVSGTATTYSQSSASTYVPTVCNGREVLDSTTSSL
T4 sequence (P23385 whole entry): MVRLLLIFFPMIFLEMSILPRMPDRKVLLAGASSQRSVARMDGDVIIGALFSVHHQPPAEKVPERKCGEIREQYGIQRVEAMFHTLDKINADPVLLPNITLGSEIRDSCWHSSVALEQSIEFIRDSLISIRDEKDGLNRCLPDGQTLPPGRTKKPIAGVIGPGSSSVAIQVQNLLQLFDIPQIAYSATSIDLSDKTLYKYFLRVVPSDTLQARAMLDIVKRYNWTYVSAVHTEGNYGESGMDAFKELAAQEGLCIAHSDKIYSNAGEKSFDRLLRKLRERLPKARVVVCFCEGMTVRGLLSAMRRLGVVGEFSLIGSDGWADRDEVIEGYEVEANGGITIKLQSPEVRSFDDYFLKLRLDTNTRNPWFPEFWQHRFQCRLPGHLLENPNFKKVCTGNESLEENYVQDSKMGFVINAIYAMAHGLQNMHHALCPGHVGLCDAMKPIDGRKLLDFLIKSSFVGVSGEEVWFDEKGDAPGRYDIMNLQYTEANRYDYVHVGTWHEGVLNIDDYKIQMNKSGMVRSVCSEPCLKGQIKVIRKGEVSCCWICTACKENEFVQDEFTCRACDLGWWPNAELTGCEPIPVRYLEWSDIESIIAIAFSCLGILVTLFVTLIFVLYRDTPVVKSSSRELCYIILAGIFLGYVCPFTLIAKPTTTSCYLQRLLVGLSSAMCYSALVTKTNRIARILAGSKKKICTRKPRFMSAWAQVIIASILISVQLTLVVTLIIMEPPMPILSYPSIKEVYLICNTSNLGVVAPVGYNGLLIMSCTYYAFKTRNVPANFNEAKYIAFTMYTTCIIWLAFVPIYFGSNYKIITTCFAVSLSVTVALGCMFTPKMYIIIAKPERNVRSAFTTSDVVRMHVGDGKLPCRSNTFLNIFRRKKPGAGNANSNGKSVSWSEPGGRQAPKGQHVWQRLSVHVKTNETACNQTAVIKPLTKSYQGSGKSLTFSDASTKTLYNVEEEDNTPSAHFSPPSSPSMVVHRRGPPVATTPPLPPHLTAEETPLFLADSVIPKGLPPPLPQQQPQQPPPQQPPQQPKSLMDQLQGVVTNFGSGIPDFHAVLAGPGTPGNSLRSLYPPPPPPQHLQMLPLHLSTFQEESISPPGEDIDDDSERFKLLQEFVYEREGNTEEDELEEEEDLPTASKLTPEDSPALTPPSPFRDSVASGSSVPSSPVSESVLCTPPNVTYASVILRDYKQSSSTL
T2 sequence (P35349 whole entry): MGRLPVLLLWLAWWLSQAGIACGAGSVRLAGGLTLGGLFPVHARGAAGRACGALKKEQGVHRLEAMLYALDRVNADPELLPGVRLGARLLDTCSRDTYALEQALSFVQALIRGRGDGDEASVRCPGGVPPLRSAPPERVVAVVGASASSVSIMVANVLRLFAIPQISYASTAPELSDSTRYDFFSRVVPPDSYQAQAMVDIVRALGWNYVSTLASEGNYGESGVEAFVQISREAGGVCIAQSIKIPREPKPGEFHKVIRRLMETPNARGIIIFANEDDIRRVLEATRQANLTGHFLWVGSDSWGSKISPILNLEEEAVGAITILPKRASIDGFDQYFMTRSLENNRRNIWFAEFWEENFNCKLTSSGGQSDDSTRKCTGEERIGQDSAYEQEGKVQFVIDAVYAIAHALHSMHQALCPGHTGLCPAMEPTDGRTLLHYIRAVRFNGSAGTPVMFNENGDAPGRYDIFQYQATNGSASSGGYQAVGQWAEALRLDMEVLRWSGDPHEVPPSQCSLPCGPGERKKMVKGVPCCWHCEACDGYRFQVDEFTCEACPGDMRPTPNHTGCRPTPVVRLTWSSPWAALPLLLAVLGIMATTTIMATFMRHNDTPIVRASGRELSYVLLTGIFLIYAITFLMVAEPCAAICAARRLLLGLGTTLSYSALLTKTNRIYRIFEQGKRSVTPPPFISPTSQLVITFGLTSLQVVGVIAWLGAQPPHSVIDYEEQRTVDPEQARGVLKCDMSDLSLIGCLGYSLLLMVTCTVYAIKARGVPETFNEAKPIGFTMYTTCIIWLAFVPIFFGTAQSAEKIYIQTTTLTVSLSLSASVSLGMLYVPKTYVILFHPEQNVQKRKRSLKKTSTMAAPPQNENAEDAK
T3 sequence (P31424 whole entry): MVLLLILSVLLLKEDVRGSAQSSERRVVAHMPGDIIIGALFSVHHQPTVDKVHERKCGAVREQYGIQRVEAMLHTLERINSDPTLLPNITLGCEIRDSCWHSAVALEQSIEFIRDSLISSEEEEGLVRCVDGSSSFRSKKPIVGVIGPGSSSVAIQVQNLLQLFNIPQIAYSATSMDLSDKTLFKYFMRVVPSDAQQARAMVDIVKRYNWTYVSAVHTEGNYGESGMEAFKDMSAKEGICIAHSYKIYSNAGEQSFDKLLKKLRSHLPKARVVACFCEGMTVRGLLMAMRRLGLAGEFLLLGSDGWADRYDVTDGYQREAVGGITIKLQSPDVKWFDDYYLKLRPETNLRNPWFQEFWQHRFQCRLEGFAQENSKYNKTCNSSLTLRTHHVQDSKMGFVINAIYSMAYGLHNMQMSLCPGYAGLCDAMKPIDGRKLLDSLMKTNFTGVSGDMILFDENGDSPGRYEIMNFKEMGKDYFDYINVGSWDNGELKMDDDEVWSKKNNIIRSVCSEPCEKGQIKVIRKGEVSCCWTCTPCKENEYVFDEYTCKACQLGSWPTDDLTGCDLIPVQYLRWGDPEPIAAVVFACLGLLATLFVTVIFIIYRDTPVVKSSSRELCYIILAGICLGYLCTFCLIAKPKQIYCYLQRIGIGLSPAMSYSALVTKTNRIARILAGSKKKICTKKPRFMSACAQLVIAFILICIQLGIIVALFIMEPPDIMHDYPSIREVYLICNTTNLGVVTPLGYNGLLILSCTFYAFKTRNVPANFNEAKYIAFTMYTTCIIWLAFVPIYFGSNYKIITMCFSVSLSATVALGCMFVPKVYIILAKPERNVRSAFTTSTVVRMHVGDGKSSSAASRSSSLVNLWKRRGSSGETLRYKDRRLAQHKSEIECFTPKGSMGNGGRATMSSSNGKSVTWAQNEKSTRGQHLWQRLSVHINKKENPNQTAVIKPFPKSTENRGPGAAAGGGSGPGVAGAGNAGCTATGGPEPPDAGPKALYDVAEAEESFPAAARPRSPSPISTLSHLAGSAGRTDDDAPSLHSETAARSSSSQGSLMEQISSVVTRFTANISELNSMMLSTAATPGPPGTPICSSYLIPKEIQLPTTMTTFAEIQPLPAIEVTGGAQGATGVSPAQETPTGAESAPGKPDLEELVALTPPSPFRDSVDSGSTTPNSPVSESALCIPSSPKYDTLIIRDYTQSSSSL

SMILES: N[C@]1(C(=O)O)[C@@H](OCc2ccc(Cl)c(Cl)c2)C[C@H]2[C@@H]1[C@]2(F)C(=O)O
Ki [1]: > 10000 nM

SMILES: N[C@]1(C(=O)O)[C@H]2[C@@H](C[C@H]1OCc1cc(Cl)ccc1Cl)[C@]2(F)C(=O)O
Ki [1]: 11.8 nM

SMILES: N[C@](CC1c2ccccc2Oc2ccccc21)(C(=O)O)[C@H]1C[C@@H]1C(=O)O
IC50 [2]: 1140 nM | IC50 [3]: 11400 nM | IC50 [4]: 2650 nM | EC50 [5]: > 100000 nM | EC50 [6]: > 100000 nM | EC50 [7]: > 100000 nM | Ki [8]: 110 nM | IC50 [9]: 8990 nM

SMILES: N[C@]1(C(=O)O)[C@H]2[C@@H](C[C@H]1OCc1cccc(-c3ccccc3)c1)[C@]2(F)C(=O)O
Ki [1]: 9.34 nM

SMILES: N[C@]1(C(=O)O)[C@H]2[C@@H](C[C@H]1OCc1cc(F)ccc1F)[C@]2(F)C(=O)O
Ki [1]: 14.4 nM

SMILES: N[C@]1(C(=O)O)[C@H]2[C@@H](C[C@H]1OCc1ccc3ccccc3c1)[C@]2(F)C(=O)O
Ki [10]: 5.43 nM | half-life [11]: 2.93 h | Tmax [12]: 2.7 h | concentration at 1 h [13]: 121 ng/mL | half-life [14]: 7.1 h | Tmax [15]: 4 h | concentration at 6 h [16]: 8.72 ng/mL | Cmax [17]: 8.72 ng/mL | Tmax [18]: 6 h | Cmax [19]: 965 ng/mL | concentration at 24 h [20]: 0.25 ng/mL | concentration at 1 h [21]: 1.42 ng/mL | concentration at 6 h [22]: 210 ng/mL | Tmax [23]: 2.7 h | concentration at 3 h [24]: 252 ng/mL | half-life [25]: 3.66 h | half-life [26]: 2.74 h | Cmax [27]: 65.9 ng/mL | concentration at 3 h [28]: 3.64 ng/mL | Cmax [29]: 374 ng/mL | half-life [30]: 2.9 h | concentration at 24 h [31]: 2.2 ng/mL | IC50 [32]: 22.7 nM | Cmax [33]: 252 ng/mL | Tmax [34]: 3 h

SMILES: CO[C@@H]1C[C@@H]2[C@H]([C@]1(N)C(=O)O)[C@@]2(F)C(=O)O
Ki [10]: 88.1 nM | Ki [1]: 39.2 nM

Next, values leading:

Ki [1]: 3.28 nM
SMILES: N[C@]1(C(=O)O)[C@H]2[C@@H](C[C@H]1OCc1cccc(Cl)c1)[C@]2(F)C(=O)O

Ki [1]: 3.12 nM
SMILES: CC[C@H](O[C@@H]1C[C@@H]2[C@H]([C@]1(N)C(=O)O)[C@@]2(F)C(=O)O)c1ccc(Cl)c(Cl)c1

Ki [1]: 4.02 nM
SMILES: N[C@]1(C(=O)O)[C@H]2[C@@H](C[C@H]1OCc1ccc(Cl)c(F)c1)[C@]2(F)C(=O)O

Ki [1]: 3.05 nM
SMILES: CCC[C@H](O[C@@H]1C[C@@H]2[C@H]([C@]1(N)C(=O)O)[C@@]2(F)C(=O)O)c1ccc(Cl)c(Cl)c1

Ki [1]: 7.02 nM
SMILES: N[C@]1(C(=O)O)[C@H]2[C@@H](C[C@H]1OCc1c(F)cccc1F)[C@]2(F)C(=O)O

Ki [10]: 15.9 nM | Ki [1]: 7.14 nM | IC50 [32]: 131 nM
SMILES: N[C@]1(C(=O)O)[C@H]2[C@@H](C[C@H]1OCc1ccccc1)[C@]2(F)C(=O)O

Ki [1]: 3.67 nM
SMILES: N[C@]1(C(=O)O)[C@H]2[C@@H](C[C@H]1OCc1cc(Cl)c(Cl)c(Cl)c1)[C@]2(F)C(=O)O

Ki [10]: 3.93 nM | half-life [11]: 3.63 h | Tmax [12]: 1.8 h | concentration at 1 h [13]: 61.3 ng/mL | half-life [14]: 9 h | Tmax [15]: 0.7 h | Ki [1]: 2.58 nM | concentration at 6 h [16]: 2.04 ng/mL | Cmax [17]: 2.04 ng/mL | Tmax [18]: 6 h | Cmax [19]: 312 ng/mL | concentration at 24 h [20]: 0.51 ng/mL | concentration at 6 h [22]: 23.1 ng/mL | Tmax [23]: 1 h | concentration at 3 h [24]: 37.6 ng/mL | half-life [25]: 1.62 h | half-life [26]: 2.2 h | Cmax [27]: 25 ng/mL | EC50 [35]: > 100000 nM | Cmax [29]: 85.1 ng/mL | half-life [30]: 2.8 h | concentration at 24 h [31]: 0.2 ng/mL | IC50 [32]: 24.4 nM | Cmax [33]: 61.3 ng/mL | Tmax [34]: 1 h
SMILES: N[C@]1(C(=O)O)[C@H]2[C@@H](C[C@H]1OC(c1ccccc1)c1ccccc1)[C@]2(F)C(=O)O
